Laboratory results from article PMC3321063 (Bioorganic & medicinal chemistry letters, 2012).
Entries after “also recorded” stand apart in the source; their conditions may differ.

What was measured:
[1] = tested on: intracellular γ-secretase; details: previous studies; cited from earlier work
[2] = target: T1, signal peptide peptidase (SPP) (Homo sapiens, UniProt Q8TCT9); assay type: binding; details: HeLa membranes, probe 20 nM
T1 sequence (Q8TCT9 1-377): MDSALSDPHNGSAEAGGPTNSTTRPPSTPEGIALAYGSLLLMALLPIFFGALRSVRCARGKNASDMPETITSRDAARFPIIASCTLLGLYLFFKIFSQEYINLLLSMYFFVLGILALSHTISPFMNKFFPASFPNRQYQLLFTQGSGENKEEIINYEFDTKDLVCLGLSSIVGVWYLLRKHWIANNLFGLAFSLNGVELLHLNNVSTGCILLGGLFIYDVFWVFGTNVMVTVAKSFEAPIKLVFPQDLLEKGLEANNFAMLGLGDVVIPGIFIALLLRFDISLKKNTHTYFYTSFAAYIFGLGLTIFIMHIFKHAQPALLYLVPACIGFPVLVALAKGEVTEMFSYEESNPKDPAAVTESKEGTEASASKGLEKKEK
Outline: (§1)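 HeLa membranes (800 μg/1.2 mL PBS) incubated 1 h at 37 °C with clickable photoprobe (20 nM) with or without competing GSI (1 μM), then irradiated at ~350 nm for 30 min at 4 °C and pelleted. Click reaction in PBS: TCEP 1.0 mM, CuSO4 1.0 mM, TBTA 0.1 mM, biotin-azide 0.1 mM, 1 h RT with agitation. Pelleted membranes solubilized in RIPA, streptavidin-enriched, SDS-PAGE, Western blot.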

PS1-NTF = PS1-NTF (Homo sapiens, UniProt P49768); assay type: binding; details: HeLa membranes; for PS1-NTF photolabeling: irradiation ~350 nm
Outline: as §1

PS1-CTF = PS1-CTF (Homo sapiens, UniProt P49768); assay type: binding; details: HeLa membranes, probe 20 nM
Outline: as §1

SMILES: CC(C)C[C@H](NC(=O)[C@H](Cc1ccccc1)C[C@@H](O)[C@H](Cc1ccccc1)NC(=O)c1ccc(C(=O)c2ccccc2)cc1)C(=O)N[C@@H](Cc1ccccc1)C(=O)NCCCCCNC(=O)CCCC[C@@H]1SC[C@@H]2NC(=O)N[C@@H]21 [compound 2]
- cell penetration (plasma membrane, access to intracellular γ-secretase) [1]: cannot

SMILES: C#CCCCCNC(=O)[C@H](Cc1ccccc1)NC(=O)[C@H](CC(C)C)NC(=O)[C@H](Cc1ccccc1)C[C@@H](O)[C@H](Cc1ccccc1)NC(=O)c1ccc(C(=O)c2ccccc2)cc1 [compound 4]
- SPP photolabeling [2]: minimal labeling of SPP
- labeling efficiency of PS1-NTF relative to 2 (fold less) (PS1-NTF; probe 20 nM, after click reaction with biotin-azide): 2–3 fold
- PS1-NTF photolabeling (PS1-NTF; probe 20 nM): efficient PS1-NTF photolabeling; also recorded: strongly labeled PS1-NTF vs. CTF

SMILES: CC(C)C[C@H](NC(=O)[C@H](Cc1ccccc1)C[C@@H](O)[C@H](Cc1ccccc1)NC(=O)OC(C)(C)C)C(=O)N[C@@H](Cc1ccccc1)C(N)=O [compound 1, reference compound]
- blocking of PS1-NTF labeling by competitor (PS1-NTF; competitor 1 μM, probe 2 or 4): PS1-NTF labeling was blocked

SMILES: C#CCCCCNC(=O)[C@H](Cc1ccc(C(=O)c2ccccc2)cc1)NC(=O)[C@H](CC(C)C)NC(=O)[C@H](Cc1ccccc1)C[C@@H](O)[C@H](Cc1ccccc1)NC(=O)OC(C)(C)C [compound 5]
- SPP photolabeling [2]: significant labeling of SPP
- PS1-CTF photolabeling (PS1-CTF): expected preference for PS1-CTF
- PS1-NTF photolabeling (PS1-NTF; probe 20 nM): minimal PS1-NTF labeling
